# HTRA1 inh: HTRA1 (human) protease inhibition; Q92743; recombinant HTRA1, FP-rhodamine activity-based probe, fluorescence polarization; inhibition, % at 5.96 µM; actives 0.5% (n = 340,000); in the data active means inhibition above about 36%;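 further: 0% = enzyme with DMSO and 100% = wells lacking enzyme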
# TCR-CD3 inh: inhibitors of human TCR-CD3 interaction. actives 0.37% (n = 360,000). inhibition, % at 9.4 µM. TAMRA-labeled TCR probe fluorescence, biochemical; in the data active means inhibition above about 19%;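 further: recombinant mutant TCR 2C K166C tagged with TAMRA read by polarization; 0% = receptor in buffer alone and 100% = receptor with positive control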
# pPAFAH inh: inhibitors of human plasma PAF acetylhydrolase (pPAFAH) | Q13093 | recombinant pPAFAH, FP-rhodamine probe fluorescence polarization | inhibition, % at 3.39 µM | actives 1.5% (n = 330,000) | AID 463082;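 active means inhibition above the mean inhibition across the screen plus 3 SD, cut at about 25% in these data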;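 further: inhibitors block binding of the rhodamine activity-based probe so polarization drops; 0% = enzyme with DMSO and 100% = wells lacking pPAFAH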
# Target sequence (Q13093 whole entry, looked up): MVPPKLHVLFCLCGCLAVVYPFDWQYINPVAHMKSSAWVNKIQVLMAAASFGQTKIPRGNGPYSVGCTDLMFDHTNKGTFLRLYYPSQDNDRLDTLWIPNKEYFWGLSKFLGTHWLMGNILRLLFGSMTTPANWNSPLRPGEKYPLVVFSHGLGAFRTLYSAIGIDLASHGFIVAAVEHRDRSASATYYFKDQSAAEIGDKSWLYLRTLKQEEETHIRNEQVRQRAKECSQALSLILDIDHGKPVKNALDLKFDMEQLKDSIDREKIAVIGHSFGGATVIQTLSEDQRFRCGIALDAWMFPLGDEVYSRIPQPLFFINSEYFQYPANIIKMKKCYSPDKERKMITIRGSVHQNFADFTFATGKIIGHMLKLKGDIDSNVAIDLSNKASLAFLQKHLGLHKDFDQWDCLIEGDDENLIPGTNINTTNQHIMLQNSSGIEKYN
# mABHD4 FP: inhibitors of mouse ABHD4; Q8VD66; purified mABHD4, FP-Rh probe fluorescence polarization; inhibition, % at 8.92 µM; actives 0.54% (n = 370,000); AID 720543;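 active means inhibition exceeding the mean over every tested compound plus 3 SD, cut at about 30% in these data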;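 further: 0% = plate median of compound wells and 100% = S159A mutant with DMSO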
#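 Assay system: mABHD4 protein; medium: HEPES pH 7.0, NaCl, Pluronic buffer; dosing: 8.92 µM, single dose; schedule: 45 min + 60 min at 25 °C; signal: FP readout, ex 525 nm / em 598 nm; read-out: normalized percent inhibition of probe labeling; repeats: single replicate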
# SIAE primary: human SIAE inhibition, primary screen; Q9HAT2; SIAE FP-Rh probe binding, fluorescence polarization; inhibition, % at 9.66 µM; actives 0.69% (n = 370,000); AID 1053197;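 active means inhibition above a cutoff: mean of compounds within the control limits plus 3 SD of those, cut at about 17% in these data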;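 further: 0% = plate median of compound wells and 100% = probe without SIAE protein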
# The depositor's hits bear a star; . = not tested or not shown. Only some compounds are listed: those with a hit (about 2.3% of all), similar ones and a draw of the others.
SMILES,HTRA1 inh,TCR-CD3 inh,pPAFAH inh,mABHD4 FP,SIAE primary
O=C(NCCCO)Nc1ccc2nc(-c3ccco3)c(-c3ccco3)nc2c1,.,.,62*,.,.
CCOC(=O)C1CCN(Cc2cnc(NC(=O)OC)s2)CC1,-1,3,3,9,-3
Cc1nc2ccc(C(=O)N3c4ccccc4N=C(c4ccc5c(c4)OCO5)C3C(=O)NCc3ccccc3)cc2[nH]1 (stereo not drawn),.,-11,.,-11,-16
CCc1nc2ccc(C(=O)NCCc3ccc(OC)c(OC)c3)cc2nc1CC,5,4,1,-1,-2
Cc1ccc(NS(=O)(=O)c2ccccc2)c2c1CC(C)(C)O2,-4,3,29*,-4,15
C/C(=N\Nc1ccc(Cl)c(C(=O)O)c1)c1cccs1,2,0,14,7,-3
Clc1ccc(C2Nc3cccc4cccc(c34)N2)cc1Cl,21,-6,6,14,5
CC(C)N(C(=O)Cn1c(-c2ccccc2Cl)nc2ccccc21)c1ccccc1,1,3,26*,0,1
COc1ccccc1N(Cc1ccccc1)S(=O)(=O)c1cccc(C(=O)O)c1,-5,-5,34*,-15,-3
CCN1CCN(c2ccc(S(=O)(=O)N3CCCCC3)cc2NC(=O)/C=C/c2cc(OC)ccc2OC)CC1,-17,8,26*,0,-2
Fc1ccc(-c2cc(C(F)(F)C(F)F)[nH]n2)cc1,.,2,25*,-8,-5
Cc1ccc(C)n1-c1ccc(C(=O)O)cc1,.,.,31*,.,.
Cc1cccc(NC(=O)COC(=O)c2cccc3c2C(=O)c2ccccc2C3=O)c1C,11,-2,31*,23,5
Cc1ccc(C(=O)/C=C/c2cc(Br)cc(Br)c2O)o1,-4,-16,31*,-26,3
CCOC(=O)COc1ccc2c(c1)c(C(C)=O)c(C)n2-c1ccccc1,-5,-4,.,-7,-7
Cc1cc(S(=O)(=O)NC(=O)[C@H]2O[C@@H](n3ccc(=O)[nH]c3=O)[C@H](O)[C@@H]2O)ccc1Br,.,-2,.,7,2
O=C1C2CCCCN2C(=O)N1CCCCN1CCN(c2cccc(Cl)c2)CC1 (stereo not drawn),-1,-5,25*,5,4
CC(C)c1ccc(NS(=O)(=O)c2ccc(-n3cccn3)cc2)cc1,-41,9,25*,-11,-8
CC(C)c1ccc(NS(=O)(=O)c2ccc(N3C(=O)CCC3=O)cc2)cc1,-1,0,29*,-1,-3
CCCc1c(-c2ccc(O)cc2)nn(-c2ccc(O)cc2)c1-c1ccc(O)cc1,4,.,33*,.,.
CCn1c(=O)n(CC(=O)N2CCN(c3ccc(F)cc3)CC2)c(=O)c2ccccc21,.,.,.,5,0
CCC(C)(C)c1ccc(OCCCC[n+]2cccc(C)c2C)c(C(C)(C)CC)c1,30,-5,7,25,0
C[C@H](CO)N1C[C@H](C)[C@@H](CN(C)C(=O)Nc2ccc(C(F)(F)F)cc2)Oc2c(NC(=O)Nc3ccc(C(F)(F)F)cc3)cccc2C1=O,-111,20*,-15,-83,-152
C=C1C[C@@H]2C[C@@H]2CN(S(=O)(=O)c2ccc(C)cc2)[C@@H]1COCc1ccccc1,.,-2,.,-6,5
COc1ccccc1-c1nnc2n1N=C(c1ccc(O)c(O)c1)CS2,43*,.,17,.,.
SMILES,HTRA1 inh,TCR-CD3 inh,pPAFAH inh,mABHD4 FP,SIAE primary
CCOc1cccc(=O)c2c(C)n(Cc3ccco3)c(C)c12,28,3,33*,22,-3
CC1(C)CC(=O)C(C=Nc2ccc(O)c(N=CC3=C(O)CC(C)(C)CC3=O)c2)=C(O)C1,20,-5,33*,7,-1
O=C(c1ccco1)N(c1ccccn1)c1ccccn1,0,3,-8,-4,4
O=C(CSC(=S)N1CCCC1)c1cc(Br)cc(Br)c1O,.,-34,25*,4,17
Cc1cccc(NS(=O)(=O)c2cccc(C(=O)N3CCCC3)c2)c1,1,-4,27*,-4,-3
CN(C)/C=C/C(=O)/C=C/c1cn(-c2ncc(C(F)(F)F)cc2Cl)c2ccccc12,5,-3,26*,-4,-3
CCCCc1ccc2nc(NC(=O)c3ccc(Br)o3)sc2c1,.,.,.,-4,-10
O=C(COC(=O)CCNS(=O)(=O)c1ccccc1)NC(=O)Cc1ccccc1,10,-2,30*,2,-4
Cc1csc(NC(=O)c2c(-c3c(F)cccc3Cl)noc2C)n1,8,1,33*,-6,-4
O/N=C/c1cccc[n+]1CCCCCC[n+]1ccccc1/C=N/O,16,6,.,-4,4
Cc1ccccc1NS(=O)(=O)c1ccc(C(=O)N2CCCCCC2)cc1,-4,2,25*,-2,7
COc1ccc(C2=CC3=C(Br)C(=O)C(C)(OC(=O)c4ccc(Cl)nc4)C(=O)C3=CO2)cc1 (stereo not drawn),.,.,28*,.,.
COc1ccccc1/C=c1\sc2nc(-c3ccco3)nn2c1=O,4,.,25*,.,.
COc1ccc(-c2noc(C3CCCN(C(=O)Nc4cccc(C)c4)C3)n2)cc1 (stereo not drawn),.,.,.,-10,0
COc1cccc(-c2cc(CNC(=O)[C@H]3O[C@@H](n4ccc(N)nc4=O)[C@H](O)[C@@H]3O)no2)c1,.,6,.,1,-4
O=C(NCc1ccco1)C(=O)NN=Cc1ccccc1O,.,2,.,4,-2
CCOc1ccc(NS(=O)(=O)c2ccc3c(c2)oc(=O)n3C)cc1,-1,3,28*,3,-1
CCCCC1OC(CCc2ccccc2)CC2=C1C(=O)OC(C)(C)O2 (stereo not drawn),.,5,.,-2,3
CCC/C(=C1/c2ccccc2C(=O)N1c1ccccc1)c1ccc(C=O)o1,.,2,.,5,5
C/C(=N\OCc1nc2ccccc2c(=O)n1/N=C/c1cc([N+](=O)[O-])ccc1O)c1ccccc1,30,23*,62*,3,-11
COc1ccc(C(=NNc2ccccc2C(=O)O)c2ccc(OC)cc2)cc1,15,-6,33*,9,-8
COc1cccc(Nc2nc(C(N)Cc3ccc(Cl)cc3)cs2)n1 (stereo not drawn),.,2,.,22,2
CCOC(=O)C1=C(C)N=c2sc(=Cc3cc(Cl)c(OCC(=O)O)c(Cl)c3)c(=O)n2C1c1cccc(OC)c1 (stereo not drawn),.,-2,.,-7,-31
CNS(=O)(=O)c1cccc(C(=O)NCC2(N3CCCCC3)CCCCC2)c1,4,-2,5,3,-4
COc1ccc2oc(C(=O)Nc3ccc(N4CCOCC4)cc3)c(C)c2c1,-10,5,52*,7,11
Cc1ccccc1Nc1nc(N)nc(COC(=O)CCNS(=O)(=O)c2ccccc2)n1,-11,-2,28*,-13,-11

# Source: PubChem
